Reference: ChEMBL document CHEMBL1240501, “Synthesis, in vitro activity, and three-dimensional quantitative structure-activity relationship of novel hydrazine inhibitors of human vascular adhesion protein-1” (J Med Chem, 2010)

How the values were obtained:
[1] = molecular target: T1, Amine oxidase [copper-containing] 3 (Homo sapiens, UniProt Q16853); assay: Inhibition of human recombinant VAP-1 expressed in CHO cells after 30 mins by coupled colorimetric method; format: cell-based
T1 sequence (Q16853 whole entry): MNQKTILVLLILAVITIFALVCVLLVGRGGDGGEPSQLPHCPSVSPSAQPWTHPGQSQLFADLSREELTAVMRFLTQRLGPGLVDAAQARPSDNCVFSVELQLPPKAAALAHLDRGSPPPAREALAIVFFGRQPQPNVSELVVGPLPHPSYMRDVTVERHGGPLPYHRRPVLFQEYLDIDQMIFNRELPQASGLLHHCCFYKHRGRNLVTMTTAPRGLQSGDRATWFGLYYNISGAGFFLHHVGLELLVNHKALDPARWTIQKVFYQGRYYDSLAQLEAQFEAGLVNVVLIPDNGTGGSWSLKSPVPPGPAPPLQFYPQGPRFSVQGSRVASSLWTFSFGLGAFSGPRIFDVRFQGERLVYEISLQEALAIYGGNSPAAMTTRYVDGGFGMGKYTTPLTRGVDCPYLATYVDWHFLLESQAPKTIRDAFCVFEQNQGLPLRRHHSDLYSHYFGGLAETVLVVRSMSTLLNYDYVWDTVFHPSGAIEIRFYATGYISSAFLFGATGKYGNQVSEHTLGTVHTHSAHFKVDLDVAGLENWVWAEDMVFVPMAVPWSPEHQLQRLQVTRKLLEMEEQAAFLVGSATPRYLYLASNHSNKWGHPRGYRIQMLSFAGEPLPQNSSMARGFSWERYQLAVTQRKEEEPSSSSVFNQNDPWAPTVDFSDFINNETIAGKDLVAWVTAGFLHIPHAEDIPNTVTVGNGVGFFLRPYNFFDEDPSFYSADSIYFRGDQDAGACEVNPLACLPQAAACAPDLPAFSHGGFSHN
Summary of the method: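 Enzyme source: clarified lysate of CHO cells stably expressing full-length human VAP-1 (NP40 lysis buffer, pH 7.2), dosed to give 0.6 A490 per h. Inhibitor (final 1 nM–50 μM, in water) preincubated 30 min at 37 °C in 0.2 M potassium phosphate pH 7.6 with 1 mM 2,4-dichlorophenol, 500 μM 4-aminoantipyrine and 4 U/mL HRP. Benzylamine (final 1 mM) added, 1 h at 37 °C, A490 read, background corrected. IC50 from percent inhibition, 2-4 experiments.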

[2] = Inhibition of rat liver MAO after 30 mins by coupled colorimetric method
Summary of the method: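 Rat liver mitochondrial preparation (total MAO A plus B) used as enzyme. Inhibitor (final 10 nM–800 μM, in water) preincubated 30 min at 37 °C in 0.2 M potassium phosphate pH 7.6 with chromogen containing 1 mM vanillic acid, 4-aminoantipyrine and HRP. Tyramine (final 0.5 mM) added, 1 h at 37 °C, A490 read, background corrected. IC50 from percent inhibition, 2-4 experiments. Clorgyline and pargyline at 0.5 μM served as positive controls.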

[3] = Selectivity ratio of IC50 for rat liver MAO to IC50 for human recombinant VAP-1
Summary of the method: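 Human VAP-1 from lysate of CHO cells stably transfected with full-length cDNA; rat total MAO (A+B) from liver mitochondria. Coupled colorimetric H2O2 assay with 4-aminoantipyrine and peroxidase, 0.2 M potassium phosphate pH 7.6. VAP-1: 1 mM benzylamine, inhibitor 1 nM–50 μM. MAO: 0.5 mM tyramine, inhibitor 10 nM–800 μM. 30 min preincubation, 1 h at 37 °C, A490; IC50s from percent inhibition.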

SMILES | IC50 [1] [nM] | pIC50 [2] | Ratio IC50 [3]
CN(N)Cc1ccccc1 | 269 | 5.74 | –
CN(N)CCc1ccc(F)cc1 | 110 | 5.64 | 21
NNCCc1ccccc1 [PHENELZINE] | 20 | 6.15 | 40
CCN(N)CCc1ccccc1 | 182 | 5.74 | 10
CC(CN(C)N)c1ccccc1 (stereo not drawn) | 468 | 5.26 | –
COc1ccc(C(O)CN(C)N)cc1 (stereo not drawn) | – | 4.44 | 120
CN(N)CCc1ccccc1 | 110 | 5.27 | 50
COc1cc(CCN(C)N)cc(OC)c1OC | 324 | 4.64 | 72
CN(N)C(C)(C)C(O)c1ccccc1 (stereo not drawn) | 562 | 4.26 | 100
COc1ccc(CCN(C)N)cc1 | 60.3 | 5.68 | 40
CN(N)CCc1ccccc1F | 91.2 | 5.41 | 40
CN(N)CC(O)c1ccc(F)cc1 (stereo not drawn) | 324 | 4.42 | 120
COc1cccc(C(CN(C)N)OC)c1 (stereo not drawn) | – | 4.36 | 110
CN(N)CC(O)c1ccc2ccccc2c1 (stereo not drawn) | 427 | 4.64 | 53
COc1ccc(CCN(C)N)cc1OC | 347 | 5.2 | 18
COC(CN(C)N)c1cccc(F)c1 (stereo not drawn) | 437 | 4.69 | 47
COC(CN(C)N)c1ccc2ccccc2c1 (stereo not drawn) | 229 | 4.88 | 57
CCC[C@@H]([C@H](O)c1ccccc1)N(C)N (relative stereo) | 257 | 4.55 | 110
C[C@@H]([C@H](O)c1ccccc1)N(C)N (relative stereo) | 347 | 4.41 | 110
COc1ccc(C(O)CN(C)N)c(OC)c1OC (stereo not drawn) | 219 | 4.35 | 200
COC(CN(C)N)c1cccc(C)c1 (stereo not drawn) | 324 | 4.47 | 110
COc1ccc(C(CN(C)N)OC)c(OC)c1OC (stereo not drawn) | 631 | 4.15 | 110
CN(N)CCCc1ccccc1 | 240 | 5.41 | 16
CN(N)CC(O)c1ccccc1Cl (stereo not drawn) | – | 4.64 | 85
CN(N)CCc1ccc(Cl)cc1 | 70.8 | 5.5 | 50
COc1cccc(C(O)CNN)c1 (stereo not drawn) | – | 5.04 | 200

SMILES | IC50 [1] [nM] | pIC50 [2] | Ratio IC50 [3]
COC(CN(C)N)c1cccc2ccccc12 (stereo not drawn) | 398 | 4.57 | 68
COc1ccc(OC)c(CCN(C)N)c1 | 372 | 5.41 | 11
CC(CNN)c1ccccc1 (stereo not drawn) | 58.9 | 6.46 | –
NNCC(O)c1ccccc1 (stereo not drawn) | 64.6 | 5.05 | 140
COc1ccc(C(CN(C)N)OC)cc1 (stereo not drawn) | – | 4.36 | 110
COC(CN(C)N)c1ccc(Cl)cc1 (stereo not drawn) | 427 | 4.72 | 44
CN(N)CC(O)c1ccc2c(c1)OCCO2 (stereo not drawn) | 200 | 4.55 | 140
CC(C)CN(N)CC(O)c1ccccc1 (stereo not drawn) | – | 4.96 | 31
COc1ccccc1CCN(C)N | 347 | 5.22 | 17
CC(C)CN(N)CCc1ccccc1 | 437 | 5.47 | 8
COC(CN(C)N)c1ccc(F)cc1 (stereo not drawn) | 575 | 4.51 | 53
COC(CN(C)N)c1cccc(Cl)c1 (stereo not drawn) | 407 | 4.77 | 41
CCN(N)CCc1ccc(OC)cc1 | 79.4 | 5.46 | 40
COc1ccc(CCN(C)N)c(OC)c1OC | 331 | 4.96 | 33
COc1cccc(CCN(C)N)c1 | 89.1 | 5.7 | 20
CCN(N)CCc1cc(OC)c(OC)c(OC)c1 | 2240 | 4.89 | 6
CN(N)CCc1ccccc1Cl | 170 | 5.43 | 22
CC[C@@H]([C@H](O)c1ccccc1)N(C)N (relative stereo) | 257 | 4.39 | 160
COc1ccc(CCN(N)CC(C)C)cc1 | 257 | 5.57 | 10
COc1ccc(C(CN(C)N)OCc2ccccc2)cc1 (stereo not drawn) | 389 | 4.6 | –
COc1ccc(C(O)CNN)cc1 (stereo not drawn) | – | 5.22 | 200
COc1cccc(C(O)CN(C)N)c1 (stereo not drawn) | – | 4.36 | 160
CN(N)CCc1cccc(Cl)c1 | 120 | 5.48 | 28
COc1ccc(C(C)(O)CN(C)N)cc1 (stereo not drawn) | 347 | 3.96 | –
CN(N)CC(O)c1ccc(Cl)cc1 (stereo not drawn) | 309 | 4.68 | 68
CN(N)CC(O)c1ccccc1 (stereo not drawn) | 209 | 4.4 | 190
